Reference: ChEMBL document CHEMBL2429791, “Preparation of asymmetric urea derivatives that target prostate-specific membrane antigen for SPECT imaging” (J Med Chem, 2013)
One block for each compound: values may come before it.

What was measured:
[1] = molecular target: T1, Glutamate carboxypeptidase 2 (Homo sapiens, UniProt Q04609); assay: Displacement of [125I]-DCIT from PSMA in human LNCaP cells after 1 hr by gamma counting
[2] = molecular target: T1, Glutamate carboxypeptidase 2; assay: Binding affinity to PSMA in human LNCaP cells after 1 hr by gamma counting; format: cell-based
Summary of the method: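 LNCaP cells plated at 4 × 10⁵ cells/well and grown 48 h (37 °C/5% CO₂), then washed with RPMI 1640 containing 0.5% BSA. Saturation binding used ¹²⁵I-labelled ligand (specific activity 81.4 kBq/nmol), 1 h at 37 °C; nonspecific binding measured with 100 µM non-radioactive iodinated compound. Cells washed, lysed in 0.2 N NaOH, gamma-counted; Kd from Scatchard plots.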

Kidney [3] = assay: Drug excretion in C.B.-17/Icr […] Jcl mouse kidney xenografted with human LNCAP and PC3 cells; format: ADME, tissue-based; details: in vivo
Liver = assay: Drug excretion in C.B.-17/Icr […] Jcl mouse liver xenografted with human LNCAP and PC3 cells; format: ADME, tissue-based; details: in vivo
[4] = Distribution coefficient, log D of the compound; format: physicochemical; details: octanol/water
Blood = assay: Biodistribution in blood of C.B.-17/Icr […] Jcl mouse xenografted with human LNCAP and PC3 cells after 30 mins; format: ADME, organism-based; details: in vivo, 0.5 h
Kidney [5] = assay: Biodistribution in kidney of C.B.-17/Icr […] Jcl mouse xenografted with human LNCAP and PC3 cells after 2 mins to 3 hrs; format: ADME, organism-based; details: in vivo
Summary of the method: (§1)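 ¹²⁵I-labelled tracer given iv by tail vein to mice (22–24 g) bearing LNCaP (left shoulder) and PC-3 (right shoulder) xenografts of about 5–10 mm, grown from 1–5 × 10⁶ cells in 1:1 Matrigel. n=4 per time point; decapitated at 2 min, 30 min, 1, 3, 6 h. Tissues weighed and counted; uptake as %ID/g, mean ± SD.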

LNCaP [6] = assay: Biodistribution in LNCAP cells in C.B.-17/Icr +/+ Jcl mouse xenografted with human LNCAP and PC3 cells after 2 mins to 3 hrs; format: ADME, organism-based; details: in vivo
Summary of the method: as §1

PC-3 = assay: Biodistribution in PC3 cells in C.B.-17/Icr +/+ Jcl mouse xenografted with human LNCAP and PC3 cells at 25.9 MBq, iv after 30 mins by SPECT/CT analysis in presence of 2-PMPA; format: ADME, organism-based; details: in vivo, 0.5 h
Summary of the method: (§2)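 Anaesthetised (2.5% isoflurane) LNCaP/PC-3 tumour-bearing mice (20–25 g), kept on a heating pad, given ¹²³I tracer (25.9 MBq in 0.10 mL saline) iv by tail vein, with or without 50 mg/kg 2-PMPA. Pinhole SPECT acquired over 30–64 min (159 keV ±10% window, 32 projections × 60 s, 360°), then CT; images reconstructed by 3D OSEM.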

LNCaP [7] = assay: Biodistribution in LNCAP cells in C.B.-17/Icr +/+ Jcl mouse xenografted with human LNCAP and PC3 cells at 25.9 MBq, iv after 30 mins by SPECT/CT analysis in presence of 2-PMPA; format: ADME, organism-based; details: in vivo, 0.5 h
Summary of the method: as §2

LNCaP [8] = assay: Biodistribution in LNCAP cells in C.B.-17/Icr +/+ Jcl mouse xenografted with human LNCAP and PC3 cells at 25.9 MBq, iv after 30 mins by SPECT/CT analysis; format: ADME, organism-based; details: in vivo, 0.5 h
Summary of the method: as §2

LNCaP [9] = assay: Biodistribution in LNCAP cells in C.B.-17/Icr […] Jcl mouse xenografted with human LNCAP and PC3 cells after 30 to 60 mins; format: ADME, organism-based; details: in vivo
Intestine = assay: Biodistribution in intestine of C.B.-17/Icr […] Jcl mouse xenografted with human LNCAP and PC3 cells after 30 to 60 mins; format: ADME, organism-based; details: in vivo
Liver (Mus musculus) = assay: Biodistribution in liver of C.B.-17/Icr […] Jcl mouse xenografted with human LNCAP and PC3 cells after 30 to 60 mins; details: in vivo

T1 sequence (Q04609 whole entry): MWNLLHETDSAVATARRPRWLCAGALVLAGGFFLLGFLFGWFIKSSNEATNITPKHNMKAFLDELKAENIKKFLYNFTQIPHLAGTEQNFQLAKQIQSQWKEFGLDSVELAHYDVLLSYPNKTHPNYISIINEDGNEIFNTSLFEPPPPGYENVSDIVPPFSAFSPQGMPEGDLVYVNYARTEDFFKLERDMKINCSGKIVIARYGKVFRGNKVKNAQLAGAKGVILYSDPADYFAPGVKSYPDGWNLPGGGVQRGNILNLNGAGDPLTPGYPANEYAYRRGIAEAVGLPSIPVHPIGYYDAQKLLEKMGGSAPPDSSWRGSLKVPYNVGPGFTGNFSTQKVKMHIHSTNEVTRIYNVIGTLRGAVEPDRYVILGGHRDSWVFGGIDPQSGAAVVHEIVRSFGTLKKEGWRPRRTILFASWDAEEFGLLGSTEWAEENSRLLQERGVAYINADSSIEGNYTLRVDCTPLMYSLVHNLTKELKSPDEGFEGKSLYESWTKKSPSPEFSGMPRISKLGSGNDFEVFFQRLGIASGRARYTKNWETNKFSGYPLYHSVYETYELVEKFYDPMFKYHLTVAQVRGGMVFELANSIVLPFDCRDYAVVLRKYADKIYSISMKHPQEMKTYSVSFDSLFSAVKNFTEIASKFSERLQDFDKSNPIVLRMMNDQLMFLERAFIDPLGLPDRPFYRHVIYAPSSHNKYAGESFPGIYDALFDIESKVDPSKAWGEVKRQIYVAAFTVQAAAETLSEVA

Compound: O=C(O)CC[C@H](NC(=O)N[C@@H](CS)C(=O)O)C(=O)O
- Ki [1]: 376 nM

Compound: CNCC(=O)N[C@@H](CCCCN1C(=O)CC(SC[C@H](NC(=O)N[C@@H](CCC(=O)O)C(=O)O)C(=O)O)C1=O)C(=O)O (some centres undefined)
- Ki [1]: 94.8 nM

Compound: O=C(O)CC[C@H](NC(=O)N[C@@H](Cc1ccc(O)c([125I])c1)C(=O)O)C(=O)O
- Kd [2]: 143 nM

Compound: O=C(O)CC[C@H](NC(=O)N[C@@H](CSC1CC(=O)N(CCCCCNC(=O)CNC(=O)c2cccc(I)c2)C1=O)C(=O)O)C(=O)O (some centres undefined)
- Ki [1]: 7.91 nM

Compound: O=C(O)CC[C@H](NC(=O)N[C@@H](CCCCNCc1ccc([125I])cc1)C(=O)O)C(=O)O
- Drug excretion (Kidney [3]): Active
- Drug excretion (Liver): Not Active
- logD [4]: -2.91
- Drug uptake (Blood): Active
- Drug uptake (Kidney [5]): Active
- Drug uptake (LNCaP [6]): Active
- Kd [2]: 20.4 nM

Compound: O=C(O)CC[C@H](NC(=O)N[C@@H](CSC1CC(=O)N(CCCC[C@H](NC(=O)CNC(=O)c2ccccc2)C(=O)O)C1=O)C(=O)O)C(=O)O (some centres undefined)
- Ki [1]: 8.06 nM

Compound: O=C(O)CC[C@H](NC(=O)N[C@@H](CSC1CC(=O)N(CCCC[C@H](NC(=O)CNC(=O)c2cccc([123I])c2)C(=O)O)C1=O)C(=O)O)C(=O)O (some centres undefined)
- Drug uptake (PC-3): Not Active
- Drug uptake (LNCaP [7]): Not Active
- Drug uptake (LNCaP [8]): Active

Compound: CN1C(=O)CC(SC[C@H](NC(=O)N[C@@H](CCC(=O)O)C(=O)O)C(=O)O)C1=O (some centres undefined)
- Ki [1]: 62.1 nM

Compound: O=C(O)CC[C@H](NC(=O)N[C@@H](CSC1CC(=O)N(CCCCCNC(=O)CNC(=O)c2cccc([125I])c2)C1=O)C(=O)O)C(=O)O (some centres undefined)
- Drug uptake (LNCaP [9]): Active
- Drug uptake (Intestine): Active
- Drug uptake (Liver (Mus musculus)): Active

The next lines start with the values.

- Ki [1]: 6.26 nM
Compound: O=C(O)CC[C@H](NC(=O)N[C@@H](CSC1CC(=O)N(CCCC[C@H](NC(=O)CCNC(=O)c2cccc(I)c2)C(=O)O)C1=O)C(=O)O)C(=O)O (some centres undefined)

- Ki [1]: 2.79 nM
Compound: O=C(O)CC[C@H](NC(=O)N[C@@H](CSC1CC(=O)N(CCCC[C@H](NC(=O)c2cccc(I)c2)C(=O)O)C1=O)C(=O)O)C(=O)O (some centres undefined)

- Ki [1]: 2.14 nM
Compound: O=C(O)CC[C@H](NC(=O)N[C@@H](CSC1CC(=O)N(CCCC[C@H](NC(=O)CCCCNC(=O)c2cccc(I)c2)C(=O)O)C1=O)C(=O)O)C(=O)O (some centres undefined)

- Ki [1]: 4.97 nM
Compound: O=C(O)CC[C@H](NC(=O)N[C@@H](CSC1CC(=O)N(CCCC[C@H](NC(=O)CNC(=O)c2cccc(I)c2)C(=O)O)C1=O)C(=O)O)C(=O)O (some centres undefined)

- Ki [1]: 2.95 nM
Compound: O=C(O)CC[C@H](NC(=O)N[C@@H](CSC1CC(=O)N(CCCC[C@H](NC(=O)CCCNC(=O)c2cccc(I)c2)C(=O)O)C1=O)C(=O)O)C(=O)O (some centres undefined)
